Source: ChEMBL document CHEMBL3244170, “Synthesis and biological evaluation of 9,11-azo-13-oxa-15-hydroxyprostanoic acid, a potent inhibitor of platelet aggregation” (J Med Chem, 1979)
The source made the active and inactive calls. No cut-off for these calls is given here.

Tests used:
[1] = tested on: Platelet; test: Inhibition of 2 x 10^-6 M ADP-induced platelet aggregation in human platelet rich plasma at 10^-4 to 10^-6 M incubated for 1.5 mins at 37.5 degC; format: functional
Outline: (§1)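 Human platelet-rich plasma incubated with test agent for 1.5 min at 37.5 °C, then aggregating agent added. Aggregation followed for 5 min turbidimetrically in a dual-channel aggregometer. Baseline (0%) was set with PRP. Full scale (100%) was set at the optical density of plasma treated with the aggregating agent alone. Agents were also checked for agonist activity at 10^-4 and 10^-6 M.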

[2] = tested on: Platelet; test: Inhibition of 8.2 x 10^-4 M arachidonic acid-induced platelet aggregation in human platelet rich plasma at 10^-4 M incubated for 1.5 mins at 37.5 degC; format: functional; outline: as §1
[3] = tested on: Platelet; test: Inhibition of 9.5 x 10^-7 M 9,11 methanoepoxy-PGH2-induced platelet aggregation in human platelet rich plasma at 10^-4 M incubated for 1.5 mins at 37.5 degC; format: functional; outline: as §1
[4] = tested on: Platelet; test: Induction of 1.4 x 10^-6 M PGH2-induced platelet aggregation in human platelet rich plasma at 10^-4 to 10^-6 M incubated for 1.5 mins at 37.5 degC
[5] = tested on: Platelet; test: Induction of 8.2 x 10^-4 M arachidonic acid-induced platelet aggregation in human platelet rich plasma at 10^-4 to 10^-6 M incubated for 1.5 mins at 37.5 degC
[6] = tested on: Platelet; test: Induction of 9.5 x 10^-7 M 9,11 methanoepoxy-PGH2-induced platelet aggregation in human platelet rich plasma at 10^-4 to 10^-6 M incubated for 1.5 mins at 37.5 degC
[7] = tested on: Platelet; test: Inhibition of 1.4 x 10^-6 M PGH2-induced platelet aggregation in human platelet rich plasma at 10^-4 M incubated for 1.5 mins at 37.5 degC; format: functional; outline: as §1
[8] = tested on: Platelet; test: Inhibition of 2 x 10^-6 M ADP-induced platelet aggregation in human platelet rich plasma at 10^-4 M incubated for 1.5 mins at 37.5 degC; format: functional; outline: as §1
[9] = tested on: Platelet; test: Inhibition of 8.3 x 10^-4 M arachidonic acid-induced platelet aggregation in human platelet rich plasma incubated for 1.5 mins at 37.5 degC; format: functional; conditions: 0.025 h
[10] = tested on: Platelet; test: Effect on arachidonic acid metabolism in washed human platelet assessed as HETE level at 10^-4 M by GC-MS analysis (reference value: 23 nmol); format: functional
[11] = tested on: Platelet; test: Effect on arachidonic acid metabolism in washed human platelet assessed as TxB2 level at 10^-4 M by GC-MS analysis (reference value: 14 nmol); format: functional
[12] = target: T1, Thromboxane-A synthase (Homo sapiens, UniProt P24557); test: Inhibition of thromboxane synthetase in intact human platelet microsomes assessed as inhibition of [1-14C]PGH2 to [1-14C]TxA2
T1 sequence (P24557 whole entry): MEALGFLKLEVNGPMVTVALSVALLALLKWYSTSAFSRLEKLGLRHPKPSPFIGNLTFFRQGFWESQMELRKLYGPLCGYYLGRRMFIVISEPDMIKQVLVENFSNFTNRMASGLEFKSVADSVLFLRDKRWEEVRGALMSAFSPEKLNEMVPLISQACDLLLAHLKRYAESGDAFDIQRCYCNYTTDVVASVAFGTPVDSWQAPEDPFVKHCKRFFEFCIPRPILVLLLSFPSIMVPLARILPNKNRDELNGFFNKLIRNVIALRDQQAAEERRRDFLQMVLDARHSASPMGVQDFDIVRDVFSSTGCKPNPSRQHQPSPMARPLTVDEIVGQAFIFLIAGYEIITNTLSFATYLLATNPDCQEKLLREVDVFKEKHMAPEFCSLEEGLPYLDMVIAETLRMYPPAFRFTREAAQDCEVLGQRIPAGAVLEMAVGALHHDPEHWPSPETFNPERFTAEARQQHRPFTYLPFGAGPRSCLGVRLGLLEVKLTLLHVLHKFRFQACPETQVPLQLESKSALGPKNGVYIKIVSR

[13] = tested on: Platelet; test: Inhibition of 8.5 x 10^-7 M 9,11 methanoepoxy-PGH2-induced platelet aggregation in human platelet rich plasma incubated for 1.5 mins at 37.5 degC; format: functional; conditions: 0.025 h
[14] = tested on: Platelet; test: Inhibition of TxA2-induced platelet aggregation in aspirinated human platelet at 10^-4 M incubated for 1.5 mins at 37.5 degC cells preincubated with PGH2 for 15 secs; format: functional, cell-based
Outline: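 TxA2 was generated by stirring human platelet microsomes (0.1 mL, 1.9 mg protein/mL) with PGH2 at 37.5 °C for 15 s. The methods give PGH2 as 10^-4 M; the legend gives it as 1.4 nmol. Aspirinated PRP (0.9 mL), preincubated 1.5 min with inhibitor, was then added. Aggregation was monitored for 5 min. Boiled microsomes served as control.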

| SMILES | inhibition [1] | inhibition (INH) [2] | inhibition (INH) [3] | induction [4] | induction of platelet aggregation [5] | induction of platelet aggregation [6] | inhibition (INH) [7] | inhibition (INH) [8] | IC50 [9] | Activity [10] | Activity [11] | IC50 [12] | IC50 [13] | inhibition [14] |
| --- | --- | --- | --- | --- | --- | --- | --- | --- | --- | --- | --- | --- | --- | --- |
| C=CCO[C@@H]1[C@@H](CCCCCCC(=O)O)[C@@H]2C[C@@H]1N=N2 (racemic) | inactive | 0% | 20% | inactive | inactive | inactive | – | – | – | – | – | – | – | – |
| CCCCCC(O)CO[C@@H]1[C@@H](CCCCCCC(=O)O)[C@@H]2C[C@@H]1N=N2 (mixture of isomers) | inactive | 100% | 100% | inactive | inactive | inactive | 100% | 0% | 31 µM | 27 nmol | 0 nmol | 1 µM | 5.5 µM | Active |
| C=CCO[C@@H]1[C@@H](CCCCCCC(=O)O)[C@@H]2C[C@@H]1N(C(=O)OCC)N2C(=O)OCC (racemic) | inactive | 0% | 88% | inactive | inactive | inactive | 100% | 0% | – | – | – | – | 36 µM | – |
| CCCCCC(O)CO[C@@H]1[C@@H](CCCCCCC(=O)O)[C@@H]2C[C@@H]1N(C(=O)OCC)N2C(=O)OCC (mixture of isomers) | inactive | 0% | 20% | inactive | inactive | inactive | – | – | – | – | – | – | – | – |
| CCOC(=O)N1[C@H]2C[C@@H]([C@H](CCCCCCC(=O)O)[C@H]2O)N1C(=O)OCC (racemic) | inactive | 0% | 21% | inactive | inactive | inactive | – | – | – | – | – | – | – | – |
